Measurements as given in ChEMBL document CHEMBL1146542, “Cytotoxic flavone analogues of vitexicarpin, a constituent of the leaves of Vitex negundo” (J Nat Prod, 2003).
In brackets after ≈: the same amount, converted by molar mass. Activity calls are given as the source filed them. The rule behind the calls is not given here.

Key:
[1] = test system: KB; assay: Cytotoxicity against human KB cells; format: functional; details: read-out: ED50 (the source's name)
[2] = Cytotoxicity against HUVEC; format: cell-based; details: human, read-out: ED50 (the source's name)
[3] = Cytotoxicity against human telomerase reverse transcriptase expressing RPE1 cells; format: cell-based, TERT-RPE1; details: read-out: ED50 (the source's name)
[4] = test system: LNCaP; assay: Cytotoxicity against human LNCAP cells; format: functional; details: read-out: ED50 (the source's name)
[5] = test system: Lu1; assay: Cytotoxicity against human Lu1 cells; format: functional; details: read-out: ED50 (the source's name)
[6] = test system: Col2; assay: Cytotoxicity against human Col2 cells; format: functional; details: read-out: ED50 (the source's name)
[7] = test system: Lu1; assay: Inhibition of human Lu1 cells propagated in hollow fibers via intraperitoneal site of NCr nu/nu mouse at 10 to 40 mg/kg, ip once daily after 7 days of implantation relative to control; format: functional, organism-based
How it was run: (§1)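 Hollow fiber assay in mice with KB, LNCaP and Lu1 cells, with fibers placed at intraperitoneal and subcutaneous sites. Compound given ip at 10, 20 and 40 mg/kg. Read-out was percent growth inhibition of the cells at each site versus control, and body weight of the mice was monitored.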

[8] = test system: LNCaP; assay: Inhibition of human LNCAP cells propagated in hollow fibers via subcutaneous site of NCr nu/nu mouse at 10 to 40 mg/kg, ip once daily after 7 days of implantation relative to control; format: functional; details: dose mg/kg 10-40; how it was run: as §1
[9] = test system: P388; assay: In vivo growth inhibition of mouse P388 cells at 135 mg/kg, ip relative to control; format: functional; details: route intraperitoneal
How it was run: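 Mouse P-388 leukemia model run under a standard protocol. Compound given intraperitoneally at 135 mg/kg/injection, and activity was expressed as T/C value (%).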

[10] = test system: LNCaP; assay: Inhibition of human LNCAP cells propagated in hollow fibers via intraperitoneal site of NCr nu/nu mouse at 10 to 40 mg/kg, ip once daily after 7 days of implantation relative to control; format: functional; details: dose mg/kg 10-40; how it was run: as §1
[11] = test system: KB; assay: Inhibition of human KB cells propagated in hollow fibers via subcutaneous site of NCr nu/nu mouse at 10 to 40 mg/kg, ip once daily after 7 days of implantation relative to control; format: functional; details: dose mg/kg 10-40; how it was run: as §1
[12] = test system: Lu1; assay: Inhibition of human Lu1 cells propagated in hollow fibers via subcutaneous site of NCr nu/nu mouse at 10 to 40 mg/kg, ip once daily after 7 days of implantation relative to control; format: functional; details: dose mg/kg 10-40; how it was run: as §1

SMILES | EC50 [1] | CC50 [2] | CC50 [3] | EC50 [4] | EC50 [5] | EC50 [6] | Activity [7] | inhibition (INH) [8] | T/C [9] | inhibition (INH) [10] | inhibition (INH) [11] | inhibition (INH) [12]
COc1ccc(-c2oc3cc(OC)c(OC)c(O)c3c(=O)c2OC)cc1O [CASTICIN] | 0.2 µg/mL (≈ 0.534 µM) | 0.6 µg/mL (≈ 1.6 µM) | 0.2 µg/mL (≈ 0.534 µM) | 0.5 µg/mL (≈ 1.34 µM) | 0.8 µg/mL (≈ 2.14 µM) | 12.7 µg/mL (≈ 33.9 µM) | – | – | – | – | – | –
COc1ccc(-c2oc3cc(OC)c(OC)c(OC)c3c(=O)c2OC)cc1OC [HEXAMETHOXYFLAVONE] | > 20 µg/mL | > 20 µg/mL | > 20 µg/mL | > 20 µg/mL | > 20 µg/mL | > 20 µg/mL | – | – | – | – | – | –
CCC(=O)Oc1cc(-c2oc3cc(OC)c(OC)c(OC(=O)CC)c3c(=O)c2OC)ccc1OC | 0.6 µg/mL (≈ 1.23 µM) | 6.5 µg/mL (≈ 13.4 µM) | 0.5 µg/mL (≈ 1.03 µM) | 0.4 µg/mL (≈ 0.822 µM) | 1 µg/mL (≈ 2.06 µM) | > 20 µg/mL | – | – | – | – | – | –
C=CCCC(=O)Oc1cc(-c2oc3cc(OC)c(OC)c(OC(=O)CCC=C)c3c(=O)c2OC)ccc1OC | 0.6 µg/mL (≈ 1.11 µM) | 5.5 µg/mL (≈ 10.2 µM) | 0.6 µg/mL (≈ 1.11 µM) | 0.7 µg/mL (≈ 1.3 µM) | 1.4 µg/mL (≈ 2.6 µM) | 15 µg/mL (≈ 27.9 µM) | – | – | – | – | – | –
COc1ccc(-c2oc3cc(OC)c(OC)c(O)c3c(=O)c2OC)cc1OC(=O)c1ccccc1 | > 20 µg/mL | 20 µg/mL (≈ 41.8 µM) | 3.6 µg/mL (≈ 7.52 µM) | > 20 µg/mL | 16.5 µg/mL (≈ 34.5 µM) | > 20 µg/mL | – | – | – | – | – | –
COc1ccc(-c2oc3cc(OC)c(OC)c(OC(C)=O)c3c(=O)c2OC)cc1OC(C)=O | 0.2 µg/mL (≈ 0.436 µM) | 0.1 µg/mL (≈ 0.218 µM) | 0.4 µg/mL (≈ 0.873 µM) | 0.1 µg/mL (≈ 0.218 µM) | 0.7 µg/mL (≈ 1.53 µM) | 15.9 µg/mL (≈ 34.7 µM) | – | – | – | – | – | –
CCCC(=O)Oc1cc(-c2oc3cc(OC)c(OC)c(OC(=O)CCC)c3c(=O)c2OC)ccc1OC | 0.5 µg/mL (≈ 0.972 µM) | > 20 µg/mL | 0.6 µg/mL (≈ 1.17 µM) | 0.8 µg/mL (≈ 1.55 µM) | 1.7 µg/mL (≈ 3.3 µM) | 11.7 µg/mL (≈ 22.7 µM) | – | – | – | – | – | –
COc1ccc(-c2oc3cc(OC)c(OC)c(OC(=O)c4ccccc4)c3c(=O)c2OC)cc1OC(=O)c1ccccc1 | > 20 µg/mL | > 20 µg/mL | 4.3 µg/mL (≈ 7.38 µM) | > 20 µg/mL | 6.5 µg/mL (≈ 11.2 µM) | > 20 µg/mL | – | – | – | – | – | –
CCCCCC(=O)Oc1cc(-c2oc3cc(OC)c(OC)c(OC(=O)CCCCC)c3c(=O)c2OC)ccc1OC | 0.5 µg/mL (≈ 0.876 µM) | 11.1 µg/mL (≈ 19.5 µM) | 0.4 µg/mL (≈ 0.701 µM) | 0.5 µg/mL (≈ 0.876 µM) | 0.7 µg/mL (≈ 1.23 µM) | > 20 µg/mL | inactive | 0% | 100% | 0% | 0% | 0%
